Experimental data reported in ChEMBL document CHEMBL1123532, “Conformationally defined adrenergic agents. 3. Modifications to the carbocyclic ring of 5,6-dihydroxy-1-(2-imidazolinyl)tetralin: improved separation of alpha 1 and alpha 2 adrenergic activities” (J Med Chem, 1986).
Values joined by “and” are separate entries in the source; they are usually repeats but may differ in a detail not shown here. Equal values may be shown once. Active and inactive are the calls of the source. The calls are words filed in the database; no cut-off is given here.

What was measured:
[1] = target: T1, Adrenergic receptor alpha-1 (Homo sapiens) (UniProt P35348+P25100+P35368); assay: Compound was evaluated for alpha-1 adrenergic receptor activity in isolated rabbit aortic tissue, effective dose (CPD); settings: Oryctolagus cuniculus; target entry is the homologue from another species
How it was run: (§1)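 Helical aortic strip in 10-mL bath of Krebs buffer, pH 7.4, under 2 g initial tension and equilibrated 1 h with four washes. Cumulative norepinephrine curve run from 1 × 10^-8 to 1 × 10^-3 M, each response allowed to plateau. After washout, tension reset to 2 g and a cumulative test-compound curve run in the same tissue. Isometric contraction recorded; molar ED50 taken for each.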

[2] = target: T1, Adrenergic receptor alpha-1 (Homo sapiens); assay: Compound was evaluated for alpha-1 adrenergic receptor activity in isolated rabbit aortic tissue, effective dose of norepinephrine (NE); settings: Oryctolagus cuniculus; target entry is the homologue from another species; how it was run: as §1
[3] = Compound was evaluated for the percent of maximum response of the tissue to NE; type: functional
[4] = target: T2, Adrenergic receptor alpha-2 (Homo sapiens) (UniProt P08913+P18825+P18089); assay: Compound was evaluated for alpha-2 adrenergic receptor activity in the phenoxybenzamine (PBZ) - pretreated dog saphenous vein, effective dose of norepinephrine (NE); type: tissue-based; settings: Canis lupus familiaris, target entry is the homologue from another species
How it was run: (§2)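 Beagle lateral saphenous vein rings (3-4 mm, either sex) in bicarbonate buffer with cocaine, hydrocortisone and propranolol, gassed with 95% O2/5% CO2 at 37 °C, pH 7.45, under 2 g. After maximal NE (1 × 10^-4 M) contraction and 60 min wash, exposed to phenoxybenzamine 1 × 10^-7 M for 30 min, then washed 60 min. Control cumulative NE curve, washout, then test-compound curve in the same tissue. Molar ED50 from isometric contraction.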

[5] = target: T2, Adrenergic receptor alpha-2 (Homo sapiens); assay: Compound was evaluated for alpha-2 adrenergic receptor activity in the phenoxybenzamine (PBZ) - pretreated dog saphenous vein, effective dose (CPD); type: tissue-based; settings: Canis lupus familiaris, target entry is the homologue from another species; how it was run: as §2
[6] = target: T1, Adrenergic receptor alpha-1 (Homo sapiens); assay: Compound was evaluated for alpha-1 adrenergic activity in isolated rabbit aortic tissue, effective dose (CPD); type: tissue-based; settings: Oryctolagus cuniculus; Aorta; target entry is the homologue from another species; how it was run: as §1
[7] = target: T1, Adrenergic receptor alpha-1 (Homo sapiens); assay: Compound was evaluated for alpha-1 adrenergic activity in isolated rabbit aortic tissue, effective dose of norepinephrine (NE); type: tissue-based; settings: Oryctolagus cuniculus; Aorta; target entry is the homologue from another species
How it was run: (§3)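 Helical aortic strip in Krebs buffer (pH 7.4) at 2 g initial tension, equilibrated 1 h with four washes; isometric contraction recorded. Cumulative norepinephrine curve (1 × 10^-8 to 1 × 10^-3 M), each step to plateau; washes every 10-15 min for 60-90 min, tension reset to 2 g, then cumulative test-compound curve in the same tissue. Molar ED50 values; index (ED50 NE/ED50 CPD) computed per experiment.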

[8] = target: T1, Adrenergic receptor alpha-1 (Homo sapiens); assay: Compound was evaluated for alpha-1 adrenergic receptor activity in isolated rabbit aortic tissue, effective dose (CPD); IA=Inactive; settings: Oryctolagus cuniculus; target entry is the homologue from another species; how it was run: as §3
[9] = Compound was evaluated for the percent of maximum response of the tissue to NE; IA=Inactive; type: functional
[10] = target: T2, Adrenergic receptor alpha-2 (Homo sapiens); assay: Compound was evaluated for alpha-2 adrenergic receptor activity in the phenoxybenzamine (PBZ) - pretreated dog saphenous vein, effective dose (CPD); Inactive; type: tissue-based; settings: Canis lupus familiaris, target entry is the homologue from another species; how it was run: as §2
[11] = target: T2, Adrenergic receptor alpha-2 (Homo sapiens); assay: Compound was evaluated for alpha-2 adrenergic receptor activity in the phenoxybenzamine (PBZ) - pretreated dog saphenous vein, effective dose (CPD); inactive; type: tissue-based; settings: Canis lupus familiaris, target entry is the homologue from another species

Row | Compound | ED50 [1] [nM] | ED50 [2] [nM] | Emax [3] | ED50 [4] [nM] | ED50 [5] | ED50 [6] [nM] | ED50 [7] [nM] | ED50 [8] | Emax [9] | ED50 [10] | ED50 [11]
1 | Oc1ccc2c(c1O)SCC[C@@H]2C1=NCCN1 | 20 | 219 | 129 and 105 | 526 | 19 nM | – | – | – | – | – | –
2 | C[C@]1(C2=NCCN2)CCCc2c1ccc(O)c2O | 16600 | 41 | 69 and 76 | 924 | 6100 nM | – | – | – | – | – | –
3 | C[C@@H]1CCc2c(ccc(O)c2O)[C@H]1C1=NCCN1 | – | 48 | – | 560 | 4500 nM | 4390 | – | – | – | – | –
4 | Oc1ccc2c(c1O)OCC[C@@H]2C1=NCCN1 | 35 | 67 | 118 and 107 | 720 | 35 nM | – | – | – | – | – | –
5 | Oc1ccc2c(c1O)CCCC2C1=NCCN1 (stereo unspecified) | 17 | 140 | 114 and 102 | 720 | 5 nM | – | – | – | – | – | –
6 | Oc1ccc2c(c1O)CC[C@@H](c1ccccc1)[C@@H]2C1=NCCN1 | – | – | – | 519 | inactive | – | 73 | inactive | inactive | – | –
7 | CC1(C)CC[C@H](C2=NCCN2)c2ccc(O)c(O)c21 | 284 | 125 | 100 | 1240 | – | – | – | – | inactive | inactive | –
8 | CCC1(CC)CC[C@H](C2=NCCN2)c2ccc(O)c(O)c21 | 47000 | 98 | 44 | 603 | – | – | – | – | inactive | – | inactive
